Measurements pooled from the literature.
Compare with care: the assays were run in different laboratories.
Target: Serine/threonine-protein kinase 25 (STK25, Homo sapiens, UniProt O00506)

CC(C)(O)[C@H]1CC[C@H](Nc2ccc3ncc(-c4cccc(C(F)(F)F)c4)n3n2)CC1 — remaining activity (enzyme activity, inhibitor; 1 µM): 87%
Cc1sc(C(=O)NC2COC2)cc1-n1cc(NC(=O)Nc2c(F)cccc2Cl)cn1 — remaining activity (enzyme activity, inhibitor; 10 µM): 70.5%
CC(C)(C)c1nc(-c2cccc(NS(=O)(=O)c3c(F)cccc3F)c2F)c(-c2ccnc(N)n2)s1 — remaining activity (enzyme activity, inhibitor, radiometric; 1 µM): 51%
CCCS(=O)(=O)Nc1ccc(F)c(C(=O)c2c[nH]c3ncc(-c4ccc(Cl)cc4)cc23)c1F — inhibition (enzyme activity, inhibitor; 1 µM): < 10%
c1ccc(CNc2nc(N3CCOc4ccccc43)nc3c2CCCC3)cc1 — inhibition (target engagement in cells, inhibitor, chemoproteomics; 20 mM): 34.6%
CCN1CCC2(CC1)NC(=O)c1c(c3ccc(Cl)c(Cl)c3n1C)C2C#N (racemic) — ΔTm (thermal stability, DSF; 10 µM): -0.2 °C
COc1cc(-c2cn(C3CCc4ccccc4N(CC(F)(F)F)C3=O)nn2)ccc1-n1ccc(C)n1 (centres unmarked) — remaining binding (cell-free assay, competition with immobilised ligand; 1 µM): 100%
COc1cc2ncnc(Nc3ccc(Oc4ccccc4)c(C)c3C)c2cc1OC — inhibition (enzyme activity, inhibitor; 1 µM): 8%
CCN(CC)CCNC(=O)c1c(C)[nH]c(/C=C2\C(=O)Nc3ccc(F)cc32)c1C — remaining signal (cell-free assay; 0.5 µM): 76.1%
CNC(=O)c1ccc(Nc2ncc(C(F)(F)F)c(NCc3nccnc3N(C)S(C)(=O)=O)n2)cc1 — remaining binding (cell-free assay, competition with immobilised ligand; 0.1 µM): 85%
CCOc1cc(-c2nncn2C)ccc1Nc1ncc2cc(C)nc(NCC(C)(C)C)c2n1 — inhibition (enzyme activity, inhibitor, FRET; 1 µM): < 15%
Nc1ncnc2occ(-c3ccc(NC(=O)Nc4cc(C(F)(F)F)ccc4F)cc3)c12 — remaining signal (cell-free assay, inhibitor; 20 µM): 77%
CC1(C)NC(=O)c2[nH]c3c(Cl)c(Cl)ccc3c2C1C#N (centres unmarked) — ΔTm (thermal stability, DSF; 10 µM): 1.6 °C
C#Cc1cccc(Nc2ncnc3cc(OCCOC)c(OCCOC)cc23)c1 — remaining signal (cell-free assay; 0.5 µM): 99.4%
COc1cc(-c2cc(-c3ccc(N4CCNCC4)cc3)cnc2C)cc(OC)c1OC — inhibition (enzyme activity, inhibitor; 1 µM): 2%
C[C@H](c1cccc(C#N)c1)n1cc(Cl)cc(C(N)=O)c1=N — remaining binding (cell-free assay, competition with immobilised ligand; 1 µM): 100%
COc1cccc2c(NCc3ccccc3)nc(-n3c(N)nc4ccccc43)nc12 — inhibition (target engagement in cells, inhibitor, chemoproteomics; 20 mM): 3.5%
Cc1ccc(Nc2nccc(N(C)c3ccc4c(C)n(C)nc4c3)n2)cc1S(N)(=O)=O — remaining activity (enzyme activity, inhibitor; 0.5 µM): 97.3%
COc1ccc2c(O[C@@H]3C[C@H]4C(=O)N[C@]5(C(=O)O)CC5/C=C\CCCCC[C@H](NC(=O)OC5CCCC5)C(=O)N4C3)cc(-c3csc(NC(=O)C(C)C)n3)nc2c1C (some centres unmarked) — remaining binding (cell-free assay, competition with immobilised ligand; 1 µM): 100%
CC1CCCN1c1nccc(-c2cnn3ncccc23)n1 (centres unmarked) — remaining binding (binding; 1 µM): 100%
O=C(NCc1ncc(C(F)(F)F)cc1Cl)c1ccc2c(c1)C1(CCS(=O)(=O)CC1)[C@H](C1CC1)N2S(=O)(=O)c1ccc(F)cc1 — remaining binding (cell-free assay, competition with immobilised ligand; 1 µM): 100%
CN1CCC2(CC1)NC(=O)c1c(c3ccc(Cl)c(Cl)c3n1C)C2C#N (racemic) — ΔTm (thermal stability, DSF; 10 µM): 0.3 °C
Cc1cc(C)c(-n2ccn3nc(-c4cccnc4)cc23)cc1NC(=O)c1cc(C#N)cc(S(F)(F)(F)(F)F)c1 — remaining binding (cell-free assay, competition with immobilised ligand; 0.1 µM): 79.1%
O=C1Nc2ccc(Cl)cc2C1=Cc1cc(Cl)c(O)c(Cl)c1 — remaining signal (cell-free assay; 0.5 µM): 94%
CO[C@@H](C)c1c(Nc2ccc([C@H](N(C)C(=O)C3CCS(=O)(=O)CC3)C(F)(F)F)cc2)cnc2cc(Cl)nn12 — remaining binding (cell-free assay, competition with immobilised ligand; 1 µM): 87%
Cn1cncc1C1=CN(c2ncnc3[nH]cnc23)CCS1 — inhibition (enzyme activity, inhibitor, radiometric; 50 nM): 13.5%
